Measured values from ChEMBL document CHEMBL4411287, “Discovery and optimization of a series of 3-substituted indazole derivatives as multi-target kinase inhibitors for the treatment of lung squamous cell carcinoma” (Eur J Med Chem, 2019).
Substitutions are numbered along the chain they refer to. ≈ marks a conversion by molar mass, not a printed value. Blank lines part the entries; values can stand above or below the molecule they belong to. Calls of active or inactive are those of the source. The calls are words filed in the database; no cut-off is given here.

Assays:
[1] = Half life in ICR(CD-1) mouse at 10 mg/kg, po administered via gavage by triple quadrupole mass spectrometric analysis; type: ADME, organism-based; conditions: in vivo
Outline: (§1)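 Oral gavage at 1 mg/mL in 1% Tween80/water to male ICR mice (18-22 g, n=3). Plasma sampled at 0.25, 0.5, 1, 2, 4, 8 and 24 h, protein precipitated with methanol:acetonitrile (1:1) containing internal standard, and quantified by UPLC-triple quadrupole MS. AUC and MRT were taken from per-animal time-concentration curves. Cmax is the maximum plasma level and Tmax the time to reach it.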

[2] = Tmax in ICR(CD-1) mouse at 10 mg/kg, po administered via gavage by triple quadrupole mass spectrometric analysis; type: ADME, organism-based; conditions: in vivo
Outline: (§2)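 Dosed by gavage at 1 mg/mL in 1% Tween80/water to male ICR mice, 18-22 g, n=3. Blood taken at 0.25, 0.5, 1, 2, 4, 8 and 24 h. Plasma precipitated with methanol:acetonitrile (1:1) containing internal standard, then UPLC-MS/MS on a C18 column with an ammonium acetate/formic acid–acetonitrile gradient. Tmax read directly from the data; MRT calculated per animal from concentration–time curves.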

[3] = Cmax in ICR(CD-1) mouse at 10 mg/kg, po administered via gavage by triple quadrupole mass spectrometric analysis; type: ADME, organism-based; design: dose 10 mg/kg, route oral; conditions: in vivo; outline: as §1
[4] = AUC (0 to t) in ICR(CD-1) mouse at 10 mg/kg, po administered via gavage by triple quadrupole mass spectrometric analysis; type: ADME, organism-based; conditions: in vivo; outline: as §1
[5] = AUC (0 to infinity) in ICR(CD-1) mouse at 10 mg/kg, po administered via gavage by triple quadrupole mass spectrometric analysis; type: ADME, organism-based; design: dose 10 mg/kg, route oral, time infinity; conditions: in vivo; outline: as §1
[6] = MRT in ICR(CD-1) mouse at 10 mg/kg, po administered via gavage by triple quadrupole mass spectrometric analysis; type: ADME, organism-based; conditions: in vivo; outline: as §2
[7] = Solubility of compound; type: physicochemical
[8] = Permeability in human Caco2 cells at 5 uM after 120 mins by LC-MS/MS analysis relative to control; type: ADME, cell-based; conditions: Caco-2, read-out: Fabs
Outline: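 Caco-2 (C2BBe1) monolayers grown confluent on collagen-coated transwell membranes. Buffer is HBSS with 10 mM HEPES at pH 7.4 and pH 6.8. Compound 5 µM added to the apical or basolateral side; duplicate samples taken at 120 min and analysed by LC-MS/MS. Results given as Papp A→B and B→A and efflux ratio B→A/A→B.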

[9] = Efflux ratio of permeability in human Caco2 cells at 5 uM after 120 mins by LC-MS/MS analysis; type: ADME, cell-based; conditions: Caco-2
Outline: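 Caco-2 (C2BBe1) monolayers grown to confluence on collagen-coated transwell polycarbonate membranes. Compound at 5 μM added apically or basolaterally in HBSS with 10 mM HEPES at pH 7.4 and 6.8. Duplicate samples taken at 120 min and analysed by LC-MS/MS. Efflux ratio = Papp(B→A)/Papp(A→B).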

NCI-H2286 [10] = test: Antiproliferative activity against human NCI-H2286 cells harboring DDR2 mutation after 72 hrs by CCK8 assay; type: functional, cell-based; conditions: NCI-H2286, 72 h
Outline: (§3)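 Cells seeded at low density in growth medium and compounds added the next day. Incubated 72 h, then proliferation read by sulforhodamine B, MTT or CCK-8. IC50 obtained by four-parameter concentration-response curve fitting.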

NCI-H2286 [11] = test: Antitumor activity against human NCI-H2286 cells xenografted in SCID mouse assessed as tumor growth inhibition at 50 mg/kg, po qd for 10 consecutive days relative to control; type: functional; conditions: read-out: TGI
Outline: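 NCI-H2286 xenograft established by s.c. fragment implantation. At 100-150 mm³ mice were randomized (vehicle n=10, treated n=5) and given compound orally once daily for 10 days. Tumour volume = length×width²/2, measured twice weekly. TGI taken on the final day from change in volume relative to vehicle, with Student's t-test.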

[12] = tested on: T1, Discoidin domain-containing receptor 2 (Homo sapiens), Q16832 [I638F]; conditions: NCI-H2286, 100 nM
T1 sequence (whole entry): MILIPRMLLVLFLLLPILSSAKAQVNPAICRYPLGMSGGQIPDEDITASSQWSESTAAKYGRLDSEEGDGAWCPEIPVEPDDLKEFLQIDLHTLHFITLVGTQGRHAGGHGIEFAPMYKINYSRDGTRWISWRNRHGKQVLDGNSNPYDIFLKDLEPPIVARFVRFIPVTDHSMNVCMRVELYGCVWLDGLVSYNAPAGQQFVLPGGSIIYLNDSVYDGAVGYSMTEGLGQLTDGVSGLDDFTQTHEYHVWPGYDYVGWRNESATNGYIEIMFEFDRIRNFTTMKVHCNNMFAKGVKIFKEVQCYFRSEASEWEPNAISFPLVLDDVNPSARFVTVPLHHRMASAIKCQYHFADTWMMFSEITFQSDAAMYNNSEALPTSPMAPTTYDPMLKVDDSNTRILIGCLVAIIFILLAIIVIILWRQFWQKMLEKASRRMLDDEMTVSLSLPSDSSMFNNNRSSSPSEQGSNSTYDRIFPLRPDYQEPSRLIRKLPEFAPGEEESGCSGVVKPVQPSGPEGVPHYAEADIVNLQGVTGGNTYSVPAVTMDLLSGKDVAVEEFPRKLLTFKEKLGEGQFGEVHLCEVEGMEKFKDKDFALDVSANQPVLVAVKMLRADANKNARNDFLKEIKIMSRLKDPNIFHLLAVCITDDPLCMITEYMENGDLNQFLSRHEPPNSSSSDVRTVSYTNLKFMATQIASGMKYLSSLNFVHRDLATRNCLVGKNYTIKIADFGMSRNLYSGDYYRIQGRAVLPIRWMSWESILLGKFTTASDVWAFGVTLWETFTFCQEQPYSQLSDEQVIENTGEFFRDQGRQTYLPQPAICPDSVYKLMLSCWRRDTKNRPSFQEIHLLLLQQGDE

[13] = biological target: T2, Discoidin domain-containing receptor 2 (Homo sapiens) (UniProt Q16832); test: Inhibition of DDR2 (unknown origin) at 20 uM using poly (Glu, Tyr) 4:1 substrate after 60 mins by ELISA relative to control
T2 sequence (whole entry): T1 sequence (whole entry) with F638I
Outline: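 ELISA with purified recombinant DDR2 on poly(Glu,Tyr) 4:1 precoated at 20 µg/mL. 10 µM ATP in HEPES pH 7.4 buffer with MgCl2, MnCl2, Na3VO4 and DTT, 1% DMSO; 60 min at 37 °C. Phosphotyrosine detected by PY99 and HRP anti-mouse IgG with o-phenylenediamine at A490. Inhibition = 1−A490/A490control; two separate experiments.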

KG-1 = test: Antiproliferative activity against FGFR1 fused human KG1 cells after 72 hrs by CCK8 assay; type: functional, cell-based; conditions: KG-1, 72 h; outline: as §3
SNU-16 = test: Antiproliferative activity against FGFR2 amplified human SNU16 cells after 72 hrs by CCK8 assay; type: functional, cell-based; conditions: SNU-16, 72 h; outline: as §3
NCI-H716 = test: Antiproliferative activity against FGFR2 amplified human NCI-H716 cells after 72 hrs by CCK8 assay; type: functional, cell-based; conditions: NCI-H716, 72 h; outline: as §3
[14] = Antiproliferative activity against human UM-UC-14 cells harboring FGFR3 mutation after 72 hrs by CCK8 assay; type: functional, cell-based; conditions: UMUC14, 72 h; outline: as §3

- half-life [1]: 1.4 h
- Tmax [2]: 1.67 h
- Cmax [3]: 111 ng/mL
- AUC(0-t) [4]: 66.2 ng·h/mL
- AUC(0-inf) [5]: 610 ng·h/mL
- MRT [6]: 3.2 h
- solubility [7]: 10 µM (≈ 6.14 µg/mL)
- Fa at 2 h, 5 µM [8]: 12%
- efflux ratio at 2 h, 5 µM [9]: 42.7
Compound: Cc1ccc(C(=O)Nc2cc(CN3CCN(C)CC3)cc(C(F)(F)F)c2)cc1-c1ccc2c(-c3cnn(C4CC4)c3)n[nH]c2c1

- IC50 (NCI-H2286 [10]): 33.3 nM
- inhibition [12]: Active
Compound: Cc1nc(Nc2ncc(C(=O)Nc3c(C)cccc3Cl)s2)cc(N2CCN(CCO)CC2)n1 [DASATINIB]
- inhibition in vivo at 50 mg/kg (NCI-H2286 [11]): 50.9%

- inhibition [13]: 76%
Compound: Cn1cccc(C(=O)Nc2cccc(-c3ccc4[nH]ncc4c3)c2)c1=O

- IC50 (SNU-16): 19.6 nM
- IC50 (NCI-H716): 5.9 nM
Compound: COc1cc(CCc2cc(NC(=O)c3ccc(N4C[C@@H](C)N[C@@H](C)C4)cc3)n[nH]2)cc(OC)c1 [FEXAGRATINIB]
- IC50 (KG-1): 5.8 nM
- IC50 [14]: 4.5 nM
